Data: ChEMBL document CHEMBL5252539, “In vitro biological evaluation of new antimycobacterial salicylanilide-tuftsin conjugates” (Eur J Med Chem, 2017)
Activity calls are given as the source filed them. The rule behind the calls is not given here. *1 amine or outer side, *2 acyl side, *3 side chain or, on linkers, in order; H or OH if unused. Where a SMILES comes first, the peptide text is derived from it. [ ]: non-standard residue; d: D form. The star is where a group is joined. X2 = C/C(=N\OCC(=O)*)c1ccc(NC(=O)c2cc(Br)ccc2O)cc1; X1 = C/C(=N\OCC(=O)[*:2])c1ccc(N[*:1])cc1; Benzoyl(5-Br-2-OH) = O=C(c1cc(Br)ccc1O)*; Palmitoyl = CCCCCCCCCCCCCCCC(=O)*; Decanoyl = CCCCCCCCCC(=O)*

Test system: Mycobacterium tuberculosis
Assay: Antimycobacterial activity against isoniazid and rifampicin resistant Mycobacterium tuberculosis A8 ATCC 35822 assessed as reduction in colony forming unit after 28 days by serial dilution method
Type: functional, organism-based
Settings: time 28.0 day
Procedure, shortened: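 After the 4-week MIC incubation in Sula semisynthetic medium (pH 6.5), growth inhibition confirmed by plating on Löwenstein-Jensen solid medium and counting colony forming units.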

## C/C(=N\OCC(=O)NCCCC[C@H](NC(=O)[C@@H]1CCCN1C(=O)[C@H](CCCCN)NC(=O)[C@@H](NC(=O)CO/N=C(\C)c1ccc(NC(=O)c2cc(Br)ccc2O)cc1)[C@@H](C)O)C(=O)NCC(=O)N[C@H](C(=O)N[C@@H](CCCCN)C(=O)N1CCC[C@H]1C(=O)N[C@@H](CCCCN)C(=O)NCC(=O)N[C@H](C(=O)N[C@@H](CCCCN)C(=O)N1CCC[C@H]1C(=O)N[C@@H](CCCCN)C(=O)NCC(=O)N[C@H](C(=O)N[C@@H](CCCCN)C(=O)N1CCC[C@H]1C(=O)N[C@@H](CCCCN)C(=O)NCC(N)=O)[C@@H](C)O)[C@@H](C)O)[C@@H](C)O)c1ccc(NC(=O)c2cc(Br)ccc2O)cc1 ({Benzoyl(5-Br-2-OH)}-[X1]TKPK(X2)GTKPKGTKPKGTKPKG-NH2)
  Activity: Active

## C/C(=N\OCC(=O)N[C@H](C(=O)N[C@@H](CCCCN)C(=O)N1CCC[C@H]1C(=O)N[C@@H](CCCCN)C(=O)NCC(=O)N[C@H](C(=O)N[C@@H](CCCCN)C(=O)N1CCC[C@H]1C(=O)N[C@@H](CCCCN)C(=O)NCC(=O)N[C@H](C(=O)N[C@@H](CCCCN)C(=O)N1CCC[C@H]1C(=O)N[C@@H](CCCCN)C(=O)NCC(=O)N[C@H](C(=O)N[C@@H](CCCCN)C(=O)N1CCC[C@H]1C(=O)N[C@@H](CCCCN)C(=O)NCC(N)=O)[C@@H](C)O)[C@@H](C)O)[C@@H](C)O)[C@@H](C)O)c1ccc(NC(=O)c2cc(Br)ccc2O)cc1 ({Benzoyl(5-Br-2-OH)}-[X1]TKPKGTKPKGTKPKGTKPKG-NH2)
  Activity: Active

## C/C(=N\OCC(=O)NCC(=O)O)c1ccc(NC(=O)c2cc(Br)ccc2O)cc1
  Activity: Active

## CCCCCCCCCC(=O)NCCCC[C@H](NC(=O)[C@@H]1CCCN1C(=O)[C@H](CCCCN)NC(=O)[C@@H](NC(=O)CO/N=C(\C)c1ccc(NC(=O)c2cc(Br)ccc2O)cc1)[C@@H](C)O)C(=O)NCC(N)=O ({Benzoyl(5-Br-2-OH)}-[X1]TKPK(Decanoyl)G-NH2)
  Activity: Active

## C/C(=N\OCC(=O)NCC(=O)N[C@@H](Cc1ccccc1)C(=O)N[C@@H](CC(C)C)C(=O)NCC(=O)N[C@H](C(=O)N[C@@H](CCCCN)C(=O)N1CCC[C@@H]1C(=O)N[C@H](CCCNC(=N)N)C(=O)O)[C@@H](C)O)c1ccc(NC(=O)c2cc(Br)ccc2O)cc1
  Activity: Active

## CCCCCCCCCCCCCCCC(=O)NCCCC[C@H](NC(=O)[C@@H]1CCCN1C(=O)[C@H](CCCCN)NC(=O)[C@@H](NC(=O)CO/N=C(\C)c1ccc(NC(=O)c2cc(Br)ccc2O)cc1)[C@@H](C)O)C(=O)NCC(=O)N[C@H](C(=O)N[C@@H](CCCCN)C(=O)N1CCC[C@H]1C(=O)N[C@@H](CCCCN)C(=O)NCC(=O)N[C@H](C(=O)N[C@@H](CCCCN)C(=O)N1CCC[C@H]1C(=O)N[C@@H](CCCCN)C(=O)NCC(=O)N[C@H](C(=O)N[C@@H](CCCCN)C(=O)N1CCC[C@H]1C(=O)N[C@@H](CCCCN)C(=O)NCC(N)=O)[C@@H](C)O)[C@@H](C)O)[C@@H](C)O ({Benzoyl(5-Br-2-OH)}-[X1]TKPK(Palmitoyl)GTKPKGTKPKGTKPKG-NH2)
  Activity: Active

## C/C(=N\OCC(=O)NCCCC[C@H](NC(=O)[C@@H]1CCCN1C(=O)[C@H](CCCCN)NC(=O)[C@@H](NC(=O)CNC(=O)[C@H](CCCCNC(=O)CO/N=C(\C)c1ccc(NC(=O)c2cc(Br)ccc2O)cc1)NC(=O)[C@@H]1CCCN1C(=O)[C@H](CCCCN)NC(=O)[C@@H](NC(=O)[C@H](CCCNC(=N)N)NC(=O)[C@@H]1CCCN1C(=O)[C@H](CCCCN)NC(=O)[C@@H](N)[C@@H](C)O)[C@@H](C)O)[C@@H](C)O)C(=O)NCC(=O)O)c1ccc(NC(=O)c2cc(Br)ccc2O)cc1 (H-TKPRTKPK(X2)GTKPK(X2)G-OH)
  Activity: Active
